Test results published in ChEMBL document CHEMBL4033790, “Design and Synthesis of Novel Deuterated Ligands Functionally Selective for the γ-Aminobutyric Acid Type A Receptor (GABAAR) α6 Subtype with Improved Metabolic Stability and Enhanced Bioavailability” (J Med Chem, 2018).
In brackets after ≈: the same amount, converted by molar mass. Activity calls are given as the source filed them. The calls are words filed in the database; no cut-off is given here.

How the values were obtained:
[1] = target: GABA-A receptor; alpha-3/beta-3/gamma-2 (Homo sapiens) (UniProt P18507+P28472+P34903); assay: Positive allosteric modulation of GABA-A receptor alpha3beta3gamma2 (unknown origin) expressed in Xenopus laevis oocytes assessed as potentiation of EC3 GABA induced currents up to 1 uM at -60 mV holding potential by electrophysiological method relative to GABA; format: cell-based
In short: (§1)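 Stage 5–6 defolliculated Xenopus oocytes were injected with 2.5 ng total mRNA per oocyte: α1, α2, α3 or α5 with β3 and γ2 at 1:1:5, and α4 or α6 with β3 and γ2 at 3:1:5. Oocytes were kept ≥36 h at 18 °C in NDE medium before recording. Compounds were co-applied with GABA titrated to EC3-5 for each oocyte. Curves were fitted with the Hill equation; mean ± SEM from ≥3 oocytes across two batches.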

[2] = Aqueous solubility of the compound in DI water at pH 7 after 2 hrs by LC-MS analysis; format: physicochemical; conditions: buffer, pH 7, 2 h
In short: (§2)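 10 mg compound dissolved in 2 mL DMAC; 10 μL of this added to 2 mL DI water (pH 7, sonicated) or 2 mL 0.01 M aq HCl (pH 2), held 2 h at 37 °C. Filtered through 0.45 micron filter, then quantified by LC-MS in SIM mode against calibration curves of standards in DMAC (n = 5); n=3.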

[3] = Metabolic stability in human liver microsomes assessed as parent compound remaining at 10 uM after 60 mins by LC-MS analysis; format: ADME, microsome; conditions: read-out: Stability
In short: (§3)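 The 60 min samples of the microsomal incubation (10 μM compound, human or mouse liver microsomes at 0.5 mg/mL, NADPH regenerating system, 37 °C) were analysed by LC-MS. Detection used SIM mode with dual ESI/APCI ionization, calibrated to the retention times and masses of the parent and its O-demethylated metabolites. Peak intensities were measured.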

[4] = target: GABA-A receptor; alpha-2/beta-3/gamma-2 (Homo sapiens) (UniProt P18507+P28472+P47869); assay: Positive allosteric modulation of GABA-A receptor alpha2beta3gamma2 (unknown origin) expressed in Xenopus laevis oocytes assessed as potentiation of EC3 GABA induced currents up to 1 uM at -60 mV holding potential by electrophysiological method relative to GABA; format: cell-based; in short: as §1
Mus musculus = assay: Neurotoxicity in Swiss Webster mouse assessed as induction of motor impairment at 40 mg/kg administered via oral gavage measured after 10 to 60 mins by rotarod method; format: toxicity, organism-based; conditions: in vivo
In short: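 Female mice were given a single oral gavage dose of 40 mg/kg, either in 50% PBS/40% propylene glycol/10% DMSO or, for poorly soluble compounds, in 2% polyethylene glycol plus 2.5% hydroxymethyl cellulose. Rotarod performance was tested 10, 30 and 60 min after dosing, with diazepam 5 mg/kg as positive control.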

[5] = Solubility of the compound in 0.01M HCl at pH 2 after 2 hrs by LC-MS analysis; format: physicochemical; conditions: buffer, pH 2, 2 h; in short: as §2
[6] = Metabolic stability in mouse liver microsomes assessed as parent compound remaining at 10 uM after 60 mins by LC-MS analysis; format: ADME, microsome; conditions: read-out: Stability; in short: as §3
[7] = target: Voltage-gated inwardly rectifying potassium channel KCNH2 (Homo sapiens, UniProt Q12809); assay: Displacement of [3H]-dofetilide from human ERG expressed in HEK cell membranes at >10 uM after 60 to 90 mins by scintillation counting
Liver = assay: Half life in human liver microsomes at 10 uM by LC-MS/MS analysis; format: ADME, microsome
In short: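 Compound at 10 μM final was preincubated 5 min at 37 °C with NADPH regenerating system in phosphate buffer, pH 7.4. Human or mouse liver microsomes (0.5 mg/mL protein) were added to start the reaction. Samples were taken at 0 (no microsomes) and 10–60 min and measured by LC-MS/MS against an internal standard. Half-life = 0.693/k, with k the slope of ln peak-area ratio versus time. Three experiments, each in duplicate.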

[8] = target: GABA-A receptor; alpha-1/beta-3/gamma-2 (Homo sapiens) (UniProt P14867+P18507+P28472); assay: Positive allosteric modulation of GABA-A receptor alpha1beta3gamma2 (unknown origin) expressed in Xenopus laevis oocytes assessed as potentiation of EC3 GABA induced currents up to 1 uM at -60 mV holding potential by electrophysiological method relative to GABA; format: cell-based; in short: as §1
Rattus norvegicus = species on record: Rattus norvegicus; assay: Displacement of [3H]-flunitrazepam from rat brain GABA-A receptor benzodiazepine site […] at 10 uM after 60 to 90 mins by scintillation counting; conditions: tested as the 2H-labelled form
[9] = target: GABA-A receptor; alpha-5/beta-3/gamma-2 (Homo sapiens) (UniProt P18507+P28472+P31644); assay: Positive allosteric modulation of GABA-A receptor alpha5beta3gamma2 (unknown origin) expressed in Xenopus laevis oocytes assessed as potentiation of EC3 GABA induced currents up to 1 uM at -60 mV holding potential by electrophysiological method relative to GABA; format: cell-based; in short: as §1
[10] = target: GABA A receptor alpha-4/beta-3/gamma-2 (Homo sapiens) (UniProt P18507+P28472+P48169); assay: Positive allosteric modulation of GABA-A receptor alpha4beta3gamma2 (unknown origin) expressed in Xenopus laevis oocytes assessed as potentiation of EC3 GABA induced currents up to 1 uM at -60 mV holding potential by electrophysiological method relative to GABA; format: cell-based; in short: as §1
[11] = target: GABA-A receptor; alpha-6/beta-3/gamma-2 (Homo sapiens) (UniProt P18507+P28472+Q16445); assay: Positive allosteric modulation of GABA-A receptor alpha6beta3gamma2 (unknown origin) expressed in Xenopus laevis oocytes assessed as potentiation of EC3 GABA induced currents at 30 uM at -60 mV holding potential by electrophysiological method relative to GABA; format: cell-based; in short: as §1
[12] = Drug level in mouse liver microsomes treated with 7-Methoxy-d3-2-(6-methoxypyridin-3-yl)-2,5-dihydro-3Hpyrazolo[4,3-c]quinolin-3-one after 60 mins by LC-MS analysis; format: ADME; conditions: 1 h
[13] = Drug level in human liver microsomes treated with 7-Methoxy-d3-2-(6-methoxypyridin-3-yl)-2,5-dihydro-3Hpyrazolo[4,3-c]quinolin-3-one after 60 mins by LC-MS analysis; format: ADME; conditions: 1 h
[14] = Drug level in mouse liver microsomes treated with 7-Methoxy-2-(4-methoxy-d3-phenyl)-2,5-dihydro-3H-pyrazolo-[4,3-c]quinolin-3-one after 60 mins by LC-MS analysis; format: ADME; conditions: 1 h
[15] = Drug level in human liver microsomes treated with 7-Methoxy-2-(4-methoxy-d3-phenyl)-2,5-dihydro-3H-pyrazolo-[4,3-c]quinolin-3-one after 60 mins by LC-MS analysis; format: ADME; conditions: 1 h
[16] = Drug level in human liver microsomes treated with 7-Methoxy-d3-2-(4-methoxyphenyl)-2,5-dihydro-3H-pyrazolo-[4,3-c]quinolin-3-one after 60 mins by LC-MS analysis; format: ADME; conditions: 1 h
[17] = Drug level in mouse liver microsomes treated with 7-Methoxy-d3-2-(4-methoxyphenyl)-2,5-dihydro-3H-pyrazolo-[4,3-c]quinolin-3-one after 60 mins by LC-MS analysis; format: ADME; conditions: 1 h
[18] = target: 5-hydroxytryptamine receptor 2B (Homo sapiens) (UniProt P41595); assay: Displacement of [3H]-LSD from human recombinant 5HT2B receptor expressed in HEK293 cells at 10 uM after 60 to 90 mins by scintillation counting; format: cell-based; conditions: tested as the 2H-labelled form
[19] = target: Mu-type opioid receptor (Homo sapiens) (UniProt P35372); assay: Displacement of [3H]-DAMGO from human recombinant MOR expressed in HEK293 cells at 10 uM after 60 to 90 mins by scintillation counting; format: cell-based; conditions: tested as the 2H-labelled form
[20] = target: 5-hydroxytryptamine receptor 7 (Homo sapiens) (UniProt P34969); assay: Displacement of [3H]-LSD from human recombinant 5HT7 receptor expressed in HEK293 cells at 10 uM after 60 to 90 mins by scintillation counting; format: cell-based; conditions: tested as the 2H-labelled form
[21] = target: T1, 5-hydroxytryptamine receptor 2C (Homo sapiens) (UniProt P28335); assay: Displacement of [3H]-mesulergine from human recombinant 5HT2C receptor expressed in HEK293T cells at 10 uM after 60 to 90 mins by scintillation counting; format: cell-based; conditions: HEK-293T, tested as the 2H-labelled form
T1 sequence (whole entry): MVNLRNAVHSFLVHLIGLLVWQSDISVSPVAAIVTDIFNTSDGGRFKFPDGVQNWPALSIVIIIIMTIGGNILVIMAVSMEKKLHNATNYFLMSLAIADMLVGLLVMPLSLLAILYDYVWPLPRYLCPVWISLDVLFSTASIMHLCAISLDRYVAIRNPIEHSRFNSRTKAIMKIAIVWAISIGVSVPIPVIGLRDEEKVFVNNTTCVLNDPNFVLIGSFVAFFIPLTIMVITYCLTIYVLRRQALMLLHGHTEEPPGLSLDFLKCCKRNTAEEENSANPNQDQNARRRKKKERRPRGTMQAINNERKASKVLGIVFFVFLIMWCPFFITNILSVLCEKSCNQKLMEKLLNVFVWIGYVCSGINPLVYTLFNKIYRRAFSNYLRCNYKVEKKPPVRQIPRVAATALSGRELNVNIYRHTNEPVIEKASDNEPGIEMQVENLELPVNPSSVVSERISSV

[22] = Drug level in human liver microsomes treated with 7-Methoxy-2-(6-methoxy-d3-pyridin-3-yl)-2,5-dihydro-3Hpyrazolo[4,3-c]quinolin-3-one after 60 mins by LC-MS analysis; format: ADME; conditions: 1 h
[23] = Drug level in mouse liver microsomes treated with 7-Methoxy-2-(6-methoxy-d3-pyridin-3-yl)-2,5-dihydro-3Hpyrazolo[4,3-c]quinolin-3-one after 60 mins by LC-MS analysis; format: ADME; conditions: 1 h

Sequence of Voltage-gated inwardly rectifying potassium channel KCNH2 (Q12809 whole entry): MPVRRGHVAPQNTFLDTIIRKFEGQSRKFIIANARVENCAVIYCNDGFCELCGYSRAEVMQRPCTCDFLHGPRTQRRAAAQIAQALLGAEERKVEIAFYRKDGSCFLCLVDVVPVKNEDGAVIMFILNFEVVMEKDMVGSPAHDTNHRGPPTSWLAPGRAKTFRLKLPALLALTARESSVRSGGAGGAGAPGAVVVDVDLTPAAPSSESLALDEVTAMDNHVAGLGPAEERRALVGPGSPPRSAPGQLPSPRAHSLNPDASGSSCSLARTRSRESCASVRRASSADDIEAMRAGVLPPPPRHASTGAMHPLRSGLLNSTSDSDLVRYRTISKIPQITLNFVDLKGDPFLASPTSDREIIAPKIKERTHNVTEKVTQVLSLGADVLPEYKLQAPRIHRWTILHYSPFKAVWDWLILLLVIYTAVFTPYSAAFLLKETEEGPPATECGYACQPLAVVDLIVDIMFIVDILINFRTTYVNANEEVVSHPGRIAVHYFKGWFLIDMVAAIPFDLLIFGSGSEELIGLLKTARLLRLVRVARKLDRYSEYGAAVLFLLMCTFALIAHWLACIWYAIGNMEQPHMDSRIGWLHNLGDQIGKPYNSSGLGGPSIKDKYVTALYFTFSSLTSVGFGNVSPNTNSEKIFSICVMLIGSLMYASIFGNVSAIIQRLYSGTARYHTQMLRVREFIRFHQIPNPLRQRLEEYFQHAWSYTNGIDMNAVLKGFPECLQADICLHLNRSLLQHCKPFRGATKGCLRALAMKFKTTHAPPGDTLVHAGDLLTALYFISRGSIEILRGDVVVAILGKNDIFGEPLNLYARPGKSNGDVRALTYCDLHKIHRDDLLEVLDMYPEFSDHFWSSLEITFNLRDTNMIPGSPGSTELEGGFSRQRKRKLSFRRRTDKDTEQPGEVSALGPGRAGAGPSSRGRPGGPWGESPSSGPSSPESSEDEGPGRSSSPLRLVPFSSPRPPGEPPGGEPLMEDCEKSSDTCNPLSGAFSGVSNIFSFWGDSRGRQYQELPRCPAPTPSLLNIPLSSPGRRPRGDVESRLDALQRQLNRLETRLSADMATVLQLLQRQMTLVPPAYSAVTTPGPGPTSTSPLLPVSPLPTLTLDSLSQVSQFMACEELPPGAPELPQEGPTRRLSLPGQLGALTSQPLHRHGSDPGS
Sequence of 5-hydroxytryptamine receptor 2B (Homo sapiens) (P41595 whole entry): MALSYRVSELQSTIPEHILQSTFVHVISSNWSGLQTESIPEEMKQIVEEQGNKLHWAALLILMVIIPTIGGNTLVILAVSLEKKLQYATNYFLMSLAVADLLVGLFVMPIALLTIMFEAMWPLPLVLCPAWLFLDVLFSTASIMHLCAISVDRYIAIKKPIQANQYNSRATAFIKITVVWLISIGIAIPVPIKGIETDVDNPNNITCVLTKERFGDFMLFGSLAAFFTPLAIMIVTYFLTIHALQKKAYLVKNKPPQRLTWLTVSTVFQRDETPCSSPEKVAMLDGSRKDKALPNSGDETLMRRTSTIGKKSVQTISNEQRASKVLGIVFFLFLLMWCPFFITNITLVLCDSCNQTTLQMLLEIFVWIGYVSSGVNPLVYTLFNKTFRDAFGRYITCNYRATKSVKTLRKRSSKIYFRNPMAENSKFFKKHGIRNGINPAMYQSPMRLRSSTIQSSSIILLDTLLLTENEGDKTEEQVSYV
Sequence of Mu-type opioid receptor (Homo sapiens) (P35372 whole entry): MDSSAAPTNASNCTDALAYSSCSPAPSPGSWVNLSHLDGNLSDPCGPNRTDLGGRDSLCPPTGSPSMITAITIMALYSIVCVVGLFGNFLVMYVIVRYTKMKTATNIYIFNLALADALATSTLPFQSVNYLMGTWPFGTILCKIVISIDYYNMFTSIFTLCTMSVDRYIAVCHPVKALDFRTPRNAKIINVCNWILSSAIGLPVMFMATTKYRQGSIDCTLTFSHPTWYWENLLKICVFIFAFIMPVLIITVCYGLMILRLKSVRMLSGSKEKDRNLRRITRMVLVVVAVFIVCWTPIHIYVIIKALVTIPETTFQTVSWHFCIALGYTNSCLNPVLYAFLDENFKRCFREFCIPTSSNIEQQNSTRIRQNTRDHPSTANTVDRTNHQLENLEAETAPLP
Sequence of 5-hydroxytryptamine receptor 7 (Homo sapiens) (P34969 whole entry): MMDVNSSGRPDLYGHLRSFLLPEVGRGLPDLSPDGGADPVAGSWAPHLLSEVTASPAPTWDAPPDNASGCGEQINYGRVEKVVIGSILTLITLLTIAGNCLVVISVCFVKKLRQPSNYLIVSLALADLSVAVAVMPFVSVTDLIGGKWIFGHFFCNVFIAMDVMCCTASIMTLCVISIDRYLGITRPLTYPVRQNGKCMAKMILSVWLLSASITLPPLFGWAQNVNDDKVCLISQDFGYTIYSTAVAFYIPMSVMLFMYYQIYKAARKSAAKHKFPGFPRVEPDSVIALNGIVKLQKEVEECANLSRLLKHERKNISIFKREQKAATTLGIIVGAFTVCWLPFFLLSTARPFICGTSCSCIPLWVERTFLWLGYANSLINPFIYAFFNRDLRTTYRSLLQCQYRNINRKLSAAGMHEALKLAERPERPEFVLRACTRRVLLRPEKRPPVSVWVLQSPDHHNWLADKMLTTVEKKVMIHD

In the case of `COc1cccc(-n2nc3c4cc(Cl)ccc4[nH]cc-3c2=O)c1`, the Activity [1] is reported as less than 0%, the solubility [2] is reported as 6.8 µM (≈ 2.22 µg/mL) and the remaining at 1 h, 10 µM [3] is reported as 81.4%. For the same compound, the Activity [4] was less than 0%, the Activity (Mus musculus) was “Non-Toxic” and the solubility [5] was 2.6 µM (≈ 0.847 µg/mL). For the same compound, the remaining at 1 h, 10 µM [6] was 59.8%, the “inhibition (INH)” value [7] was “Not Active” and the t1/2 (Liver) was 3.4 h. For the same compound, the Activity [8] was less than 0%, the inhibition (Rattus norvegicus) was “Active” and the Activity [9] was less than 0%. For the same compound, the Activity [10] was less than 0%, the Activity [11] was 400% and the Activity ([11]; tested as the 2H-labelled form) was “inactive”.

In the case of `COc1ccc(-n2nc3c4ccc(O)cc4[nH]cc-3c2=O)cn1`, the Drug metabolism [12] is reported as “Metabolite_Detected” and the Drug metabolism [13] is reported as “Metabolite_Detected”.

In the case of `[2H]C([2H])([2H])Oc1ccc(-n2nc3c4ccc(O)cc4[nH]cc-3c2=O)cc1`, the Drug metabolism [14] is reported as “Metabolite_Detected” and the Drug metabolism [15] is reported as “Metabolite_Detected”.

With `O=c1c2c[nH]c3cc(O)ccc3c-2nn1-c1ccc(O)cc1` the Drug metabolism [14] was “Metabolite_Detected”, the Drug metabolism [15] was “Metabolite_Detected” and the Drug metabolism [16] was “Metabolite_Detected”. The Drug metabolism [17] was “Metabolite_Detected”.

For `[2H]C([2H])([2H])Oc1ccc2c3nn(-c4ccc(O)nc4)c(=O)c-3c[nH]c2c1`, the Drug metabolism [12] was “Metabolite_Detected” and the Drug metabolism [13] was “Metabolite_Detected”.

For `COc1ccc(-n2nc3c4ccc(Br)cc4[nH]cc-3c2=O)cc1`, the Activity [1] was less than 0%, the solubility [2] was 8.3 µM (≈ 3.07 µg/mL) and the inhibition [18] was “Active”. For the same compound, the remaining at 1 h, 10 µM [3] was 66.9%, the Activity [4] was less than 0% and the Activity (Mus musculus) was “Non-Toxic”. For the same compound, the solubility [5] was 3.3 µM (≈ 1.22 µg/mL), the inhibition [19] was “Active” and the remaining at 1 h, 10 µM [6] was 69%. The “inhibition (INH)” value [7] was “Not Active”, the t1/2 (Liver) was 1.7 h and the Activity [8] was less than 0%. For the same compound, the inhibition (Rattus norvegicus) was “Active”, the Activity [9] was less than 0% and the inhibition [20] was “Active”. The Activity [10] was less than 0%, the Activity [11] was 900% and the Activity ([11]; tested as the 2H-labelled form) was “inactive”. For the same compound, the inhibition [21] was “Active”.

In the case of `COc1ccc2c3nn(-c4ccc(O)nc4)c(=O)c-3c[nH]c2c1`, the Drug metabolism [22] is reported as “Metabolite_Detected” and the Drug metabolism [23] is reported as “Metabolite_Detected”.

For `COc1ccc2c3nn(-c4ccc(O)cc4)c(=O)c-3c[nH]c2c1`, the Drug metabolism [14] was “Metabolite_Detected” and the Drug metabolism [15] was “Metabolite_Detected”.

In the case of `[2H]C([2H])([2H])Oc1ccc(-n2nc3c4ccc(O)cc4[nH]cc-3c2=O)cn1`, the Drug metabolism [22] is reported as “Metabolite_Detected” and the Drug metabolism [23] is reported as “Metabolite_Detected”.

For `[2H]C([2H])([2H])Oc1ccc2c3nn(-c4ccc(O)cc4)c(=O)c-3c[nH]c2c1`, the Drug metabolism [16] was “Metabolite_Detected” and the Drug metabolism [17] was “Metabolite_Detected”.

In the case of `COc1ccc(-n2nc3c4ccc(O)cc4[nH]cc-3c2=O)cc1`, the Drug metabolism [16] is reported as “Metabolite_Detected” and the Drug metabolism [17] is reported as “Metabolite_Detected”.

In the case of `O=c1c2c[nH]c3cc(O)ccc3c-2nn1-c1ccc(O)nc1`, the Drug metabolism [22] is reported as “Metabolite_Detected”, the Drug metabolism [12] is reported as “Metabolite_Detected” and the Drug metabolism [23] is reported as “Metabolite_Detected”. For the same compound, the Drug metabolism [13] was “Metabolite_Detected”.
